Assay results published in ChEMBL document CHEMBL3525931, “Stereoselective interaction of pantoprazole with ABCG2. II. In vitro flux analysis” (Drug Metab Dispos, 2012).

What was measured:
ABCG2 [1] = target: T1, ABCG2 (Rattus norvegicus, UniProt Q80W57); experiment: Asymmetry efflux ratio in MDCK2 cells expressing rat ABCG2 assessed as ABCG2-mediated drug transport ratio at 10 uM after 0.5 to 1 hrs by HPLC method; format: ADME, cell-based
T1 sequence (Q80W57 whole entry): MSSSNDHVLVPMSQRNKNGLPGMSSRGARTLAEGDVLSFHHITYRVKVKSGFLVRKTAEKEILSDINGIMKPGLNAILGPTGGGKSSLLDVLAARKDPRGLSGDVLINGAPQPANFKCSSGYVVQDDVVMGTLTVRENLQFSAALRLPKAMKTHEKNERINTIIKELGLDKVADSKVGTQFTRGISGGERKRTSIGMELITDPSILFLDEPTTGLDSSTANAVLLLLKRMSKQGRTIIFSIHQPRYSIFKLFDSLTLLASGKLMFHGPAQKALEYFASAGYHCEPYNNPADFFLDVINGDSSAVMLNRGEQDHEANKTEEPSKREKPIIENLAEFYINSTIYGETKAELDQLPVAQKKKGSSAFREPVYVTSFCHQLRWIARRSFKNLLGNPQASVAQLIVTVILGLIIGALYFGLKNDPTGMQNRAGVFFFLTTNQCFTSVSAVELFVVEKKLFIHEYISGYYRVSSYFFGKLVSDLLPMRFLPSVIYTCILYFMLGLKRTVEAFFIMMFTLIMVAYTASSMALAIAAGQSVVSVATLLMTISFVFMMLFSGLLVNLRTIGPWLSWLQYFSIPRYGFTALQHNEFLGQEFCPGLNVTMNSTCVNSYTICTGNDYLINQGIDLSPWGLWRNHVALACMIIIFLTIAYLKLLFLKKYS
Outline: (§1)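 Mock (empty pcDNA3.1) or rat Abcg2/human ABCG2-transfected MDCKII, G418-selected, seeded on 3.0-μm Transwell filters at 1.0×10^6 cells/well, grown 4 days to TEER >200 Ω·cm². Single isomer loaded apical or basolateral in serum-free Opti-MEM I with 0.2 μCi/ml [3H]mannitol, 37°C 5% CO2. Receiver sampled at 0.5 and 1 h. Quantified by HPLC-UV 290 nm. Permeability = initial rate/(area × donor concentration). Efflux ratio = B→A rate / A→B rate. n = 3, mean ± S.D.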

[2] = target: T2, Broad substrate specificity ATP-binding cassette transporter ABCG2 (Homo sapiens, UniProt Q9UNQ0); experiment: Observed permeability in MDCK2 cells expressing human ABCG2 assessed as ABCG2-mediated basolateral to apical transport at 3 uM after 0.5 to 1 hrs by HPLC method; format: ADME, cell-based; details: mdck-ii; outline: as §1
T2 sequence (Q9UNQ0 whole entry): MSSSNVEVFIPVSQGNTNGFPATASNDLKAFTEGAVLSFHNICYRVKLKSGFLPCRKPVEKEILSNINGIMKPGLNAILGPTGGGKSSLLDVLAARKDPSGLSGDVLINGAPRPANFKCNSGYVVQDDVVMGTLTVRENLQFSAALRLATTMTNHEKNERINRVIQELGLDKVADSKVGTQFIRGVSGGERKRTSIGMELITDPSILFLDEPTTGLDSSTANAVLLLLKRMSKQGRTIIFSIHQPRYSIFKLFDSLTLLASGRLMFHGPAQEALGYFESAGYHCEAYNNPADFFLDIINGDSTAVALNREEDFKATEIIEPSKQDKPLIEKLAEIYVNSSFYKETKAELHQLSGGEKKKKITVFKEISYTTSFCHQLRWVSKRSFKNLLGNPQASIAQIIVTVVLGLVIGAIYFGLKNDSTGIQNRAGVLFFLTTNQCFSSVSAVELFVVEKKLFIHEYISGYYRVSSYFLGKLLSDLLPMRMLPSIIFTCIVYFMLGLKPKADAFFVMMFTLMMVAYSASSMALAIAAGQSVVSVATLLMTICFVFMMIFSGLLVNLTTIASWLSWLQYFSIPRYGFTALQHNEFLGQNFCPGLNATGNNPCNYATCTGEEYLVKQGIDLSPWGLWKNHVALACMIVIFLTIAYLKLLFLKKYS

[3] = target: T2, Broad substrate specificity ATP-binding cassette transporter ABCG2; experiment: Observed permeability in MDCK2 cells expressing human ABCG2 assessed as ABCG2-mediated basolateral to apical transport at 200 uM after 0.5 to 1 hrs by HPLC method; format: ADME, cell-based; details: mdck-ii; outline: as §1
[4] = Observed permeability in MDCK2 cells assessed as basolateral to apical transport at 50 uM after 0.5 to 1 hrs by HPLC method; format: ADME, cell-based, Canis lupus familiaris; details: dog, mdck-ii; outline: as §1
[5] = target: T3, Broad substrate specificity ATP-binding cassette transporter ABCG2 (Rattus norvegicus, UniProt Q80W57); experiment: Observed permeability in MDCK2 cells expressing rat ABCG2 assessed as ABCG2-mediated apical to basolateral transport at 10 uM after 0.5 to 1 hrs by HPLC method; format: ADME, cell-based; details: mdck-ii; outline: as §1
T3 sequence (Q80W57 whole entry): T1 sequence (Q80W57 whole entry)

ABCG2 [6] = target: T1, ABCG2; experiment: Asymmetry efflux ratio in MDCK2 cells expressing rat ABCG2 assessed as ABCG2-mediated drug transport ratio at 50 uM after 0.5 to 1 hrs by HPLC method; format: ADME, cell-based; outline: as §1
[7] = target: T3, Broad substrate specificity ATP-binding cassette transporter ABCG2; experiment: Observed permeability in MDCK2 cells expressing rat ABCG2 assessed as ABCG2-mediated basolateral to apical transport at 30 uM after 0.5 to 1 hrs by HPLC method; format: ADME, cell-based; details: mdck-ii
Outline: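 rAbcg2-transfected MDCKII monolayers seeded at 1.0×10^6 cells/well on 3.0-μm filters, grown 4 days to TEER >200 Ω·cm². Serum-free Opti-MEM I on both sides. Individual PAN isomer plus 0.2 μCi/ml [3H]mannitol loaded basolaterally, 37°C, 5% CO2. Receiver sampled at 0.5 and 1 h, PAN quantified by HPLC-UV 290 nm. P_obs = initial transfer rate/(area × initial donor concentration). Mean ± S.D., n = 3.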

[8] = target: T2, Broad substrate specificity ATP-binding cassette transporter ABCG2; experiment: Observed permeability in MDCK2 cells expressing human ABCG2 assessed as ABCG2-mediated basolateral to apical transport at 50 uM after 0.5 to 1 hrs by HPLC method; format: ADME, cell-based; details: mdck-ii; outline: as §1
[9] = target: T3, Broad substrate specificity ATP-binding cassette transporter ABCG2; experiment: Observed permeability in MDCK2 cells expressing rat ABCG2 assessed as ABCG2-mediated apical to basolateral transport at 200 uM after 0.5 to 1 hrs by HPLC method; format: ADME, cell-based; details: mdck-ii; outline: as §1
[10] = target: T3, Broad substrate specificity ATP-binding cassette transporter ABCG2; experiment: Observed permeability in MDCK2 cells expressing rat ABCG2 assessed as ABCG2-mediated basolateral to apical transport at 3 uM after 0.5 to 1 hrs by HPLC method; format: ADME, cell-based; details: mdck-ii; outline: as §1
[11] = target: T3, Broad substrate specificity ATP-binding cassette transporter ABCG2; experiment: Maximum drug transport rate in MDCK2 cells expressing rat ABCG2 assessed as ABCG2-mediated transport by HPLC method; format: ADME, cell-based; details: mdck-ii
Outline: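 Kinetics came from the same Transwell bidirectional flux runs in rat Abcg2- or human ABCG2-MDCKII, with donor 3–200 μM single isomer. Cellular concentrations were predicted from a three-compartment model using PS_D from mock cells and PS_PC from mannitol. Apparent apical efflux permeability was fitted against predicted cellular concentration by saturable kinetics to give K_M and T_max.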

[12] = target: T2, Broad substrate specificity ATP-binding cassette transporter ABCG2; experiment: Observed permeability in MDCK2 cells expressing human ABCG2 assessed as ABCG2-mediated basolateral to apical transport at 30 uM after 0.5 to 1 hrs by HPLC method; format: ADME, cell-based; details: mdck-ii; outline: as §1
[13] = Observed permeability in MDCK2 cells assessed as apical to basolateral transport at 50 uM after 0.5 to 1 hrs by HPLC method; format: ADME, cell-based, Canis lupus familiaris; details: dog, mdck-ii; outline: as §1
[14] = Observed permeability in MDCK2 cells assessed as basolateral to apical transport at 3 to 200 uM after 0.5 to 1 hrs by HPLC method; format: ADME, cell-based, Canis lupus familiaris; details: dog, mdck-ii; outline: as §1

SMILES: COc1ccnc(C[S@@+]([O-])c2nc3cc(OC(F)F)ccc3[nH]2)c1OC
- efflux ratio at 10 µM (ABCG2 [1]): 11
- Papp [2]: 258 uL/hr/cm2
- Papp [3]: 179 uL/hr/cm2
- Papp [4]: 135 uL/hr/cm2
- Papp [5]: 20.9 uL/hr/cm2
- efflux ratio at 50 µM (ABCG2 [6]): 2.46
- Papp [7]: 206 uL/hr/cm2
- Papp [8]: 195 uL/hr/cm2
- Papp [9]: 126 uL/hr/cm2
- Papp [10]: 238 uL/hr/cm2
- Drug transport [11]: 7.86 nmol/hr.cm2
- Papp [12]: 240 uL/hr/cm2
- Papp [13]: 123 uL/hr/cm2
- Papp [14]: 126 uL/hr/cm2

SMILES: COc1ccnc(C[S@+]([O-])c2nc3cc(OC(F)F)ccc3[nH]2)c1OC
- efflux ratio at 10 µM (ABCG2 [1]): 7.44
- Papp [2]: 254 uL/hr/cm2
- Papp [3]: 132 uL/hr/cm2
- Papp [4]: 126 uL/hr/cm2
- Papp [5]: 30.1 uL/hr/cm2
- efflux ratio at 50 µM (ABCG2 [6]): 1.26
- Papp [7]: 151 uL/hr/cm2
- Papp [8]: 156 uL/hr/cm2
- Papp [9]: 127 uL/hr/cm2
- Papp [10]: 253 uL/hr/cm2
- Drug transport [11]: 2.49 nmol/hr.cm2
- Papp [12]: 211 uL/hr/cm2
- Papp [13]: 121 uL/hr/cm2
- Papp [14]: 127 uL/hr/cm2
